Consider 15 compounds from PubChem BioAssay.

Where “and” joins values, the source holds several entries; their conditions need not be identical. Equal entries are not always repeated. Calls of active or inactive are those of the source.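 The calls were made as follows, unless noted: active = viability at or under a set limit in both replicates, limit being median viability minus 3 SD (cut at about 48% in these data, passing the limit was not always enough); inconclusive = at or under the limit in just one replicate; inactive = at or above the limit in both replicates.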

In assay [1] the target is Pantothenate synthetase (Mycobacterium tuberculosis (strain ATCC 25618 / H37Rv)) (UniProt P9WIL5). The experiment in a line: Recombinant Mtb pantothenate synthetase (PanC) inhibitors, coupled enzyme, confirmatory (AID 375; call rule not given here;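 also: 0% = full reaction with vehicle and 100% = no enzyme background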). The note with it: coupled enzyme assay; at 10 µM, stronger effect = higher value.
Assay [2] in a line: reducers of endogenous Her2 protein level, primary screen, SKBR3 breast tumor cells, AlphaScreen, ATP viability (AID 461;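 active = Her2 level under about 52% in both replicate screens, with viability over 70% of control, limit read from the data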;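 as to Her2 level: lower value means less Her2 protein in the cells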;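 as to viability: percent of carrier control wells set as 100% viability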). The following applies: 18-24 h, measured here: SKBR3 viability, ATP luminescence, at 10 µM. Background: Alpha assays give light when donor and acceptor beads are brought close together.
Assay [3] has as its target Receptor tyrosine-protein kinase erbB-2 (Homo sapiens) (UniProt P04626). The assay is described as above. The following applies: 18-24 h, at 10 µM, stronger effect = lower value.
Assay [4] in a line: SK-BR-3 cell growth inhibitors, pilot screen, 24 h, human (AID 572;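 active = viability at or below 10% of carrier control in both of two separate runs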;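 also: compound exposure lasted between 18 and 24 h rather than exactly 24 h; 100% = carrier-treated control wells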). The note with it: SK-BR-3 viability, CellTiter-Glo luminescence, at 10 µM, stronger effect = lower value.
The nature of assay [5]: HUVEC growth inhibition – cell-based, human, primary screen (AID 575;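 active = viability at or below 30% in both replicate assays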;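 also: 100% = median of untreated cell wells with 0.1% DMSO on each plate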). The following applies: HUVEC proliferation, CellTiter-Glo luminescence, 72 h; at 10 µM; stronger effect = lower value. The method in brief:
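system = HUVEC primary cells | amount = 1250 cells/well | buffer or medium = supplemented EBM, 2% fetal bovine serum | dosing = single-point 10 µM, DMSO 0.1% final | times = 72 h compound incubation | detection = CTG luminescence | read-out = % viability relative to median vehicle-well signal on each plate | control set = vehicle and MePR control wells | format = collagen-coated 384-well format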
In general terms: ATP-based viability assays read luminescence as a measure of living cells.

Assay [6] is described as follows: growth inhibitors of H69AR lung tumor, primary screen, human, duplicate replicates (AID 580).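 Also: 100% = mean luminescence of untreated wells and 0% = no signal.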 The following applies: H69AR lung tumor cells viability, ATP luminescence, 72 h; at 10 µM; stronger effect = lower value.
Assay [7] in a line: reversal of MRP1-mediated doxorubicin resistance, pilot screen, H69AR cells, doxorubicin co-treatment (AID 601;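 active = viability loss from added drug above about 55%, and viability with drug at most 40%, in both replicates, limit read from the data, passing the limit was not always enough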). The following applies: CellTiter-Glo, 72 h, at 10 µM; for differential viability (reversal): stronger effect = higher value.
Assay [8] is described as follows: 384-well plate pilot, post-Golgi transport modulator project, inhibition of yeast transport mutant growth (AID 636; in the data active = inhibition above about 31%). The following applies: absorbance 615 nm, about 18 h, stronger effect = higher value.
Assay [9] in a line: growth suppression of yeast trafficking mutant, preliminary HTS, modulators of trafficking downstream of Golgi apparatus project, 1536-format plate, OD 615 nm (AID 637; in the data active = inhibition above about 30%). The note with it: yeast transport mutant growth, absorbance 615 nm, 18 h; stronger effect = higher value.
[10] abbreviates: H69AR cells + 2 uM doxorubicin, measured here: viability with 2 uM doxorubicin, stronger effect = lower value.
Where [11] appears, read: H69AR cells, compound alone cytotoxicity.

As usually defined, the inhibition is the relative decrease from the control value, in per cent. The viability is a read-out of living cells in per cent, often relative to untreated cells.

Pantothenate synthetase (Mycobacterium tuberculosis (strain ATCC 25618 / H37Rv)), sequence (P9WIL5 whole entry, looked up): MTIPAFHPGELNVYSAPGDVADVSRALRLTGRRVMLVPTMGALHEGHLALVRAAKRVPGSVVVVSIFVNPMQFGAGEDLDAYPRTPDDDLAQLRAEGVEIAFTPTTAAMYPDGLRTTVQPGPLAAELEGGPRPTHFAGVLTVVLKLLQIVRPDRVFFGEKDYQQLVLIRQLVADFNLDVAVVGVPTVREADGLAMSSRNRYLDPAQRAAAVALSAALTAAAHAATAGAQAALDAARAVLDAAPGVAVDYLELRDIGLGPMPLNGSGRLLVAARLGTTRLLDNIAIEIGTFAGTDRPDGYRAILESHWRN
Receptor tyrosine-protein kinase erbB-2 (Homo sapiens), sequence (P04626 whole entry, looked up): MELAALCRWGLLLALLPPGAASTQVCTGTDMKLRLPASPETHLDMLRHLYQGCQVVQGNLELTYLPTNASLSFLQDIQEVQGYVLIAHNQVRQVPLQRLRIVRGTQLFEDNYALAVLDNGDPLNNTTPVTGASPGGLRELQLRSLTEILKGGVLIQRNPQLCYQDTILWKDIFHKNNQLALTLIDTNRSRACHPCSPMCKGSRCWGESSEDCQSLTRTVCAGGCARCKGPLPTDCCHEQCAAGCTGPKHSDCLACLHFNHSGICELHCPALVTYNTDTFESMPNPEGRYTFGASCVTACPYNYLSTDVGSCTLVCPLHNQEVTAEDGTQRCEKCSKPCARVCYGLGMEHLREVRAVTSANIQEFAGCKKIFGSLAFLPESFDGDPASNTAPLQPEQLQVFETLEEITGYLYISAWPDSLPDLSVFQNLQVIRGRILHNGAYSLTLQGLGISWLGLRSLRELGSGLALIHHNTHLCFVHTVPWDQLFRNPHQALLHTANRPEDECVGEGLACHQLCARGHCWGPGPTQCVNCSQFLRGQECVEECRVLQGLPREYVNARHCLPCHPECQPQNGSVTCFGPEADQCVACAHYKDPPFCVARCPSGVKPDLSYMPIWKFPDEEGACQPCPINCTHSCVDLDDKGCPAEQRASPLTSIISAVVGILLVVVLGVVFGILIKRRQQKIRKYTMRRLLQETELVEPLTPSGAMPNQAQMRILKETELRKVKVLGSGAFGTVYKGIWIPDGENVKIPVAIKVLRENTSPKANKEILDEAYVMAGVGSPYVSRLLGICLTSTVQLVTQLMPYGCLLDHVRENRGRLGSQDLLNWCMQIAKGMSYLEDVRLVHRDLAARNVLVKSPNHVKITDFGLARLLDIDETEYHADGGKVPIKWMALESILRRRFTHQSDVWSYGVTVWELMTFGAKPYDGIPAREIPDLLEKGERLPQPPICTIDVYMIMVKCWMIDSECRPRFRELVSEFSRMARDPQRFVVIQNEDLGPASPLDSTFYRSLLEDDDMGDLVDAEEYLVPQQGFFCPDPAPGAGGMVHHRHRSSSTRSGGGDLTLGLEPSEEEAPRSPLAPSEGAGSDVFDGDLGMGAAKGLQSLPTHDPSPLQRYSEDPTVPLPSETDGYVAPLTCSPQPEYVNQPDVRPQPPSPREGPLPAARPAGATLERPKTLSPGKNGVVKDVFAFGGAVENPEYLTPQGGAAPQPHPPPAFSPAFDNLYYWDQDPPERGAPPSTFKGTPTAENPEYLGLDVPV

Turning to `C[N+]1(C)CCc2cc3c(cc2[C@H]1[C@@H]1OC(=O)c2c1ccc1c2OCO1)OCO3`, the inhibition in assay [1] is 0% (inactive). Also, the viability in assay [2] is 89.5%; in assay [4], 89.5% (inactive); in assay [5] it was 87.1% (inactive); in [6], 113% (inactive); in assay [7] (setting [10]), 105%; in assay [7] (setting [11]) it was 113%. Besides, in [3], the Her2 level is 102% (inactive). Also, in assay [7] (H69AR cells + 2 uM doxorubicin), the differential viability (reversal) is 7.33% (inactive).
On to `COC(=O)CC1(Cc2ccccc2)C(=O)NC(=O)NC1=O`, for which the inhibition in assay [1] was 0% (inactive); in [8], -5.07% (inactive); in assay [9], -0.98% (inactive). The viability is 92.5% in assay [2]; 92.5% (inactive) in [4]; 86.8% (inactive) in assay [5]; 102% (inactive) in assay [6]; 88.4% in assay [7] (setting [10]); 102% in assay [7] (setting [11]). In addition, the Her2 level in assay [3] was 96.5% (inactive). The differential viability (reversal) in [7] (H69AR cells + 2 uM doxorubicin) was 13.1% (inactive).
As to `COC(=O)c1ccccc1-n1c(C)nc2ccccc2c1=O`, the results for the inhibition in assay [1], in [8] and in assay [9] were 4% (inactive), -2.5% (inactive) and -5.97% (inactive), respectively. Further, the viability is 90% in assay [2]; 90% (inactive) in assay [4]; 111% (inactive) in assay [5]; 98.5% (inactive) in assay [6]; 95.2% in [7] (setting [10]); 98.5% in assay [7] (setting [11]). For the same compound, the Her2 level in assay [3] is 105% (inactive). Also, the differential viability (reversal) in assay [7] (H69AR cells + 2 uM doxorubicin) is 3.37% (inactive).
With `CCC(COC(=O)c1cc(OC)c(OC)c(OC)c1)(c1ccccc1)N(C)C` (centres undefined), the inhibition in assay [1] was 2% (inactive). In addition, the viability in assay [2] was 87.5%; in assay [4] it was 87.5% (inactive); in assay [5] it was 104% (inactive); in assay [6], 87.6% (inactive); in [7] (setting [10]) it was 75.7%; in assay [7] (setting [11]) it was 87.6%. For the same compound, the Her2 level in assay [3] was 107% (inactive). The differential viability (reversal) in assay [7] (H69AR cells + 2 uM doxorubicin) was 11.9% (inactive).
As for `C=CCn1c(O)c(C(C)=NCCCO)c(=O)[nH]c1=O`, the figures for the inhibition in [1], in assay [8] and in assay [9] were 0% (inactive), -4.94% (inactive) and -8.5% (inactive), respectively. The viability is 93% in [2]; 93% (inactive) in assay [4]; 107% (inactive) in [5]; 94.3% (inactive) in [6]; 92.1% in assay [7] (setting [10]); 94.3% in assay [7] (setting [11]). Besides, the Her2 level in assay [3] was 114% (inactive). For the same compound, the differential viability (reversal) in [7] (H69AR cells + 2 uM doxorubicin) was 2.26% (inactive).
As to `CCn1nc(-c2ccccc2)nc2c(=O)n(C)c(=O)nc1-2`, the inhibition in assay [1] is 0% (inactive); in [8], 98.4% (active); in assay [9] it was 100% (active). In addition, the viability in assay [2] was 106%; in assay [4], 106% (inactive); in assay [5], 2.75% (active); in assay [6], 1.38% (active); in assay [7] (setting [10]), 0.875%; in [7] (setting [11]), 1.38%. In addition, the Her2 level in assay [3] is 93% (inactive). In addition, the differential viability (reversal) in [7] (H69AR cells + 2 uM doxorubicin) is 0.5% (inactive).
Turning to `Cc1ccc(C2SCC(=O)Nc3c2c(=O)[nH]n3C2CCOC(C)(C)C2)cc1` (centres undefined), the inhibition is 0% (inactive) in [1], -5.66% (inactive) in assay [8] and 5.83% (inactive) in assay [9]. Moreover, the viability in [2] is 100%; in assay [4], 100% (inactive); in assay [5], 90.9% (inactive); in assay [6] it was 98.2% (inactive); in [7] (setting [10]) it was 87%; in assay [7] (setting [11]), 98.2%. In addition, in [3], the Her2 level is 92% (inactive). In addition, the differential viability (reversal) in [7] (H69AR cells + 2 uM doxorubicin) was 11.2% (inactive).
As for `O=C(O)c1nonc1-c1nonc1C(=O)O`, the inhibition was 0% (inactive) in assay [1], -1.97% (inactive) in [8] and 6.39% (inactive) in assay [9]. Moreover, the viability in assay [2] was 99%; in [4] it was 99% (inactive); in assay [5] it was 100% (inactive); in [6], 99% (inactive); in assay [7] (setting [10]) it was 97.5%; in [7] (setting [11]), 99%. Moreover, the Her2 level in assay [3] was 114% (inactive). Besides, the differential viability (reversal) in assay [7] (H69AR cells + 2 uM doxorubicin) is 1.51% (inactive).
Regarding `O=C(NC1(C(F)(F)F)Oc2ccc(Cl)cc2O1)N1CCC2(CC1)OCCO2` (centres undefined), the inhibition in assay [1] is 1% (inactive); in assay [8], -2.47% (inactive); in assay [9], -5.56% (inactive). Moreover, the viability in [2] was 91.5%; in assay [4] it was 91.5% (inactive); in [5] it was 58.5% (inactive); in assay [6], 27.9% (active); in assay [7] (setting [10]), 51.7%; in assay [7] (setting [11]), 27.9%. Further, the Her2 level in assay [3] is 87.5% (inactive). For the same compound, the differential viability (reversal) in [7] (H69AR cells + 2 uM doxorubicin) is -23.8% (inactive).
Regarding `O=C1C2CCCN2C(c2ccc(Cl)c(Cl)c2)N1c1ccccn1` (centres undefined), the inhibition in assay [1] was 0% (inactive); in assay [8], -4.08% (inactive); in [9], 1.77% (inactive). Further, the viability in assay [2] is 128%; in assay [4], 128% (inactive); in assay [5] it was 107% (inactive); in [6] it was 97.4% (inactive); in assay [7] (setting [10]) it was 86%; in [7] (setting [11]), 97.4%. For the same compound, the Her2 level in assay [3] is 102% (inactive). The differential viability (reversal) in [7] (H69AR cells + 2 uM doxorubicin) was 11.4% (inactive).
Consider `C[N+]1(C)[C@@H]2CC[C@H]1CC(OC(=O)C(CO)c1ccccc1)C2` (some centres undefined), for which the inhibition in assay [1] is 6% (inactive) and 13% (inactive). Moreover, the viability in assay [2] is 97.5% and 140%; in assay [4], 97.5% (inactive) and 140% (inactive); in [5] it was 103% (inactive) and 106% (inactive); in assay [6], 100% (inactive) and 112% (inactive); in assay [7] (setting [10]), 95.6% and 104%; in assay [7] (setting [11]), 100% and 112%. For the same compound, in [3], the Her2 level is 100% (inactive) and 106% (inactive). In assay [7] (H69AR cells + 2 uM doxorubicin), the differential viability (reversal) is 4.59% (inactive) and 7.77% (inactive).
For the compound `Cc1nn(-c2ccccc2)c2c1CC1(C(=O)N(C)C(=O)N(C)C1=O)C1CCCCN21` (centres undefined), the inhibition in assay [1] is 0% (inactive); in assay [8] it was -4.86% (inactive); in assay [9] it was -2.13% (inactive). The viability in [2] was 97%; in assay [4], 97% (inactive); in assay [5], 91.7% (inactive); in [6], 84.7% (inactive); in assay [7] (setting [10]), 96.7%; in assay [7] (setting [11]), 84.7%. In addition, in assay [3], the Her2 level was 114% (inactive). In assay [7] (H69AR cells + 2 uM doxorubicin), the differential viability (reversal) was -12% (inactive).
As to `O=c1c2ccccc2nc(CSc2ncnc3nc[nH]c23)n1-c1ccccc1`, the figures for the inhibition in assay [1], in [8] and in assay [9] were 0% (inactive), -1.92% (inactive) and -10.5% (inactive), respectively. For the same compound, the viability in [2] was 96%; in assay [4], 96% (inactive); in [5] it was 87.6% (inactive); in assay [6] it was 80.9% (inactive); in assay [7] (setting [10]), 89.6%; in [7] (setting [11]) it was 80.9%. Further, the Her2 level in assay [3] is 97.5% (inactive). Besides, in assay [7] (H69AR cells + 2 uM doxorubicin), the differential viability (reversal) is -8.74% (inactive).
With `Cc1ccc(C)c(NC(=O)CSc2nnc([C@@H](N)Cc3c[nH]c4ccccc34)o2)c1`, the values for the inhibition in [1], in assay [8] and in [9] were 6% (inactive), -5.2% (inactive) and -4.13% (inactive), respectively. In addition, the viability in assay [2] is 101%; in [4], 101% (inactive); in assay [5] it was 86.9% (inactive); in assay [6], 106% (inactive); in assay [7] (setting [10]) it was 92.9%; in [7] (setting [11]), 106%. In [3], the Her2 level is 94.5% (inactive). In addition, in [7] (H69AR cells + 2 uM doxorubicin), the differential viability (reversal) was 13.5% (inactive).
`CC(C)(C)OC(=O)c1c(N)n(Cc2ccco2)c2nc3ccccc3nc12`: the inhibition in assay [1] was 3% (inactive); in assay [8] it was 0.79% (inactive); in assay [9] it was -6.13% (inactive). In addition, the viability is 98.5% in assay [2]; 98.5% (inactive) in [4]; 62.5% (inactive) in assay [5]; 65.4% (inactive) in assay [6]; 74.8% in assay [7] (setting [10]); 65.4% in [7] (setting [11]). Besides, the Her2 level in [3] is 76% (inactive). Besides, the differential viability (reversal) in [7] (H69AR cells + 2 uM doxorubicin) is -9.48% (inactive).
